High-throughput results from PubChem BioAssay.
KCNK9 inh = human KCNK9 channel inhibition. hit rate 1.2% among 310,000. Q9NPC2. B-score at 10 µM. AID 488922. HEK293 KCNK9, FluxOR thallium flux fluorescence; stronger effect = lower value;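 active means ratio B-score over 3 SD below the library mean, with starting fluorescence within 5 SD of its mean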;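 further: negative B-score means less thallium flux so channel inhibition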
KCNQ1 act = human KCNQ1 channel potentiation or activation; P51787; CHO-K1 KCNQ1, thallium flux FluxOR fluorescence; stronger effect = higher value; B-score at 10 µM; hit rate 0.35% among 310,000; AID 2648;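 active means fluorescence ratio B-score, a plate-corrected score, at least three library SD, with initial intensity B-score within 5 SD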
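Test system: CHO-K1 cells stably expressing KCNQ1 / Medium: assay buffer / Also added: depolarizing K+/Tl+ stimulus, K2SO4 and Tl2SO4 each 12.5 mM in 5x stock / Incubation: 90 min dye loading and 20 min compound exposure, both at room temperature / Signal: thallium influx via FluxOR fluorescence, kinetic imaging / Evaluation: B score of baseline-normalized fluorescence ratio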
KCNK3 block = human KCNK3 channel inhibition, primary screen | O14649 | B-score at 10 µM | AID 602410 | CHO-KCNK3 thallium flux, FluxOR fluorescence; stronger effect = lower value | hit rate 0.84% among 340,000;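 active means B-score under library mean minus 4 SD, starting fluorescence ratio at most library mean plus 5 SD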;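 further: more negative B-score means stronger inhibition of thallium flux through KCNK3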
Target sequence (O14649 whole entry, looked up): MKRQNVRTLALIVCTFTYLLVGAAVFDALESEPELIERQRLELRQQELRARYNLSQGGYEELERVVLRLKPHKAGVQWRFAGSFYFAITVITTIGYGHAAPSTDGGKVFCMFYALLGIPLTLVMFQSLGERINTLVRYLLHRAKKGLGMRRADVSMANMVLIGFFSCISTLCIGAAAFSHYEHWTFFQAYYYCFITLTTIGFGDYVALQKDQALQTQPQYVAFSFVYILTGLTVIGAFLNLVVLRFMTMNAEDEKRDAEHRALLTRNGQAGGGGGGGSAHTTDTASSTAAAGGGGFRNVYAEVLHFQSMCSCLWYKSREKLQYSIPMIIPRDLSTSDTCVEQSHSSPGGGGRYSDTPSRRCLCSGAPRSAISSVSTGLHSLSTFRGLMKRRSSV
hERG protect = shields human hERG channel from block by proarrhythmic agents; CHO-hERG, FluxOR thallium flux, dofetilide IC70 present; activation (rescue from dofetilide block), less the hit threshold, % at 10 µM; hit rate 0.51% among 310,000;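 active means activation above the mean of controls blocked by dofetilide plus 5 SD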;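 further: thallium influx through hERG after potassium depolarization seen as dye fluorescence rise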
KCNQ1 block = human KCNQ1 channel inhibition; P51787; CHO-K1 KCNQ1, FluxOR thallium flux fluorescence; stronger effect = higher value; B-score at 10 µM; hit rate 1.3% among 310,000; AID 2642;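 active means compounds whose thallium flux B-score, printed positive for inhibition, exceeds three library SD while starting fluorescence stays within three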;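 further: channel opened by potassium depolarization with thallium stimulus after 20 min compound exposure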
KCNK9 inh conf = confirmation of human KCNK9 potassium channel inhibitors. shares compounds with KCNK9 inh. HEK293 KCNK9 cells, FluxOR thallium flux fluorescence. inhibition, % at 10 µM. hit rate 43% among 4,900;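 active means thallium signal inhibited by more than 5 SD of the compound-free buffer control wells, on both duplicate plates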;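 further: 0% = assay buffer control wells without compound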
Kir2-1 spec = mouse Kir2.1 off-target activity of KCNK9 modulators; shares compounds with KCNK9 inh; Kir2.1 cells, FluxOR thallium flux fluorescence; inhibition, % at 10 µM; hit rate 4% among 4,900; AID 492993;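 active means thallium signal drop more than 5 SD beyond the mean of the no-compound control wells, seen in both duplicate plates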;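 further: signal is fluorescence rise after thallium addition divided by baseline fluorescence; plate controls were assay buffer only for no effect and full block by chlorpromazine control for full effect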
KCNK9 uninduced = non-induced cell nonspecific activity of KCNK9 modulators. shares compounds with KCNK9 inh. inhibition, % at 10 µM. non-induced KCNK9-HEK293, FluxOR thallium flux. hit rate 40% among 4,900;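 active means thallium signal drop beyond 5 SD of the untreated control mean, on both duplicate plates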;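 further: plate controls were buffer only IC0 wells for no effect and SID17386958 at its maximal inhibitory level for full effect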
* = called active by the depositor; i = inactive; x = no result given; ! = not confirmed by another sample. Only some compounds are listed: those with a hit (about 3.1% of all), similar ones and a draw of the others.

SMILES	KCNK9 inh	KCNQ1 act	KCNK3 block	hERG protect	KCNQ1 block	KCNK9 inh conf	Kir2-1 spec	KCNK9 uninduced
CC(OCCN1CCCC1)(c1ccc(F)cc1)c1ccc(F)cc1	i	i	i	-6	i	x	x	x
Cc1nnc2sc(-c3cccc(F)c3)nn2c1=O	i	i	i	-4	i	x	x	x
O=C(N/N=C/c1cc2c3c(c1O)CCCN3CCC2)c1ccccc1O	-10*	i	-10*	-12	12*	49%*	i	55%*
CC/C(C)=N\Nc1nc(-c2cc3cc(OC)ccc3oc2=O)cs1	i	i	i	-9	i	i	i	i
CCOC(=O)C1(CCOc2ccccc2)CCN(Cc2cccn2-c2ncccn2)CC1	i	i	i	-20	i	i	i	i
Cc1ccc(C2NC(c3ccc(C)cc3)C(C)C(=NO)C2C)cc1 (stereo not given)	i	i	i	-10	i	i	i	i
O=S(=O)(c1ccccc1)N1CCN(C/C=C/c2ccccc2)CC1	i	i	i	-3	i	i	i	i
CN(C)CCCNC(=O)c1ccccn1	i	i	i	-5	i	x	x	x
COc1cc(/C=C/c2ccc3cccc(O)c3n2)cc(OC)c1OC	i	i	i	3	i	x	x	x
Cc1[nH]n(-c2ccccc2)c(=O)c1N=Nc1ccccc1O	i	i	i	-3	i	x	x	x
Cc1ccc(C(=O)NCC(=O)OC(C)C(=O)NC2CCCc3ccccc32)cc1 (stereo not given)	i	i	i	-4	i	x	x	x
Cn1c(=S)[nH]c2c(c1=O)C(C)(C)Cc1ccccc1-2	i	i	i	1	i	x	x	x
Cc1nn(-c2ccccc2)nc1CNC(=O)C1CC1	i	i	i	-4	i	x	x	x
CCOC(=O)C1CCN(c2nc(-c3ccc(Br)cc3)nc3ccccc23)CC1	-8.8*	i	i	-12	i	i	i	22%*
O=C(NC1CCCCCC1)c1ccc(CS(=O)Cc2cccc(Cl)c2)o1 (stereo not given)	i	i	i	-6	i	x	x	x
CC(NC(=S)NC1CCCCC1)c1ccccc1 (stereo not given)	i	i	i	-6	i	x	x	x
Cc1nc(C(=O)N2CCc3c([nH]c4ccccc34)C2c2cc(F)ccc2F)cs1 (stereo not given)	-10*	i	i	-14	i	46%*	i	31%*
COc1cccc(C2c3[nH]c4ccccc4c3CCN2Cc2cccn2-c2ncccn2)c1 (stereo not given)	-8.3*	i	i	-21	i	40%*	i	48%*
Cn1c(=O)[nH]c(NCCc2ccc(O)cc2)c([N+](=O)[O-])c1=O	i	i	i	0	i	x	x	x
COc1cccc(C2=CC(=O)C(C(C)(C)C)N2C(C)(C)C)c1 (stereo not given)	x	x	i	x	x	x	x	x
CN(C)c1cc(N/N=C/c2ccccc2C(F)(F)F)nc(N(C)C)n1	i	i	i	-13	i	i	i	i
CCCn1c(SCC(=O)N2c3ccccc3Sc3ccccc32)nc2c1c(=O)n(C)c(=O)n2C	i	i	i	-19	i	x	x	x
O=C(c1cccs1)N(Cc1ccco1)c1nc(-c2ccc(F)cc2)cs1	-14*	i	-14*	-6	6*	64%*	i	48%*
Cc1ccc(NC(=O)c2c(C(F)(F)F)nn(C)c2SCc2cccc(C(F)(F)F)c2)cc1C	i	i	i	-11	i	x	x	x
CC(C)C(NC(=O)c1ccc(F)cc1)C(=O)OCC(=O)N1CC(=O)Nc2ccccc21 (stereo not given)	i	i	i	-12	i	x	x	x
SMILES	KCNK9 inh	KCNQ1 act	KCNK3 block	hERG protect	KCNQ1 block	KCNK9 inh conf	Kir2-1 spec	KCNK9 uninduced
CC(C)c1ccc(/C=C/C(=O)NCCCc2ccccc2)cc1	i	i	i	-5	6*	i	i	i
CN(C)CCCN(C(=O)c1ccc(C(=O)c2ccccc2)cc1)c1nc2c(F)cccc2s1	i	i	i	-16	i	i	i	i
Cc1ccc(NC(=S)NNC(=O)c2ccc(N3CCOCC3)c([N+](=O)[O-])c2)cc1Cl	i	i	i	-7	6*	i	i	i
COc1ccccc1C/C(N)=N/OC(=O)COc1cccc2ccccc12	i	i	i	-12	i	i	i	i
CCOC(=O)c1cc(C(=O)OCC)c2cc(Br)ccc2n1	i	i	i	-11	i	x	x	x
CCn1c(N2CCN(S(=O)(=O)c3ccc(Cl)cc3)CC2)nc2ccccc21	i	i	i	5.8*	i	i	i	i
Cc1oc(-c2ccccc2)nc1CS(=O)CC(=O)N1CCc2ccccc2C1 (stereo not given)	i	i	i	-12	i	x	x	x
COc1ccc(CCNC(=O)C(NS(=O)(=O)c2cccc3nsnc23)C(C)C)cc1OC (stereo not given)	i	i	i	-10	i	x	x	x
CCOc1ccc(NC(=O)c2ccccc2OCC(=O)c2ccccc2)cc1	-14*	i	i	-11	i	42%*	i	i
COC(=O)/C(=C/c1ccco1)NC(=O)c1ccco1	i	i	i	-2	i	x	x	x
N#CC(c1ccccc1)c1ccc(C(=O)c2ccc(F)cc2)cc1 (stereo not given)	-9.8*	i	i	-7	i	54%*	i	36%*
COc1ccc(OC)c(NC(=O)C(Sc2ccccc2)c2ccccc2)c1 (stereo not given)	-11*	i	i	-8	i	58%*	i	46%*
COc1ccc(C(=O)/C=C(\C)NCc2ccc3c(c2)OCO3)cc1	i	i	i	-7	i	i	i	i
COc1ccc(C(=O)Nc2ccc(N3CCN(Cc4ccccc4)CC3)cc2)cc1	i	i	i	-9	i	x	x	x
COc1ccc(-c2noc(CN3CCN(c4ccccc4F)CC3)n2)cc1OC	i	i	i	-8	i	i	i	i
Cc1ccc(S(=O)(=O)NCc2ccccn2)c(C)c1C	i	i	i	-9	i	x	x	x
N#CC(c1ccccc1O)N1N=C(c2ccccc2)CC1c1ccccc1 (stereo not given)	-10*	i	i	-10	12*	40%*	i	47%*
O=[N+]([O-])c1ccc(C=NN2CCCCCC2)cc1	x	x	i	x	x	x	x	x
